Screens (PubChem BioAssay)
Shown are actives, neighbours in structure and some others; about 2.3% of the full set was active somewhere.
TRPC6 inhibitor: blocks the mouse TRPC6 cation channel. HEK293-TRPC6, membrane potential dye, ACh-evoked depolarization; stronger effect = lower value. B-score at 10 µM. 1.1% of 310,000 active. AID 2553;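 active = B-score under library mean minus 3 SD, initial fluorescence not abnormally high, positive integrated signal ratio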;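 note: B-score derived from integrated fluorescence ratio over the kinetic read; more negative B-score means stronger inhibition of depolarization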
TRPC6 act: mouse TRPC6 channel activation; Q61143; HEK293-TRPC6 membrane potential dye fluorescence; stronger effect = higher value; B-score at 10 µM; 0.13% of 310,000 active; AID 2550;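 active = B-score of the integrated fluorescence ratio above library mean plus 3 SD, and starting fluorescence ratio within library mean plus 5 SD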;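 note: higher score means more depolarization so channel activation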
TRPC4 PAM: allosterically enhances the mouse TRPC4 cation channel | 0.42% of 310,000 active | Q9QUQ5 | B-score at 10 µM | AID 2227 | HEK293 TRPC4beta/mu-opioid, DAMGO EC20, Fluo-4 Ca2+ flux; stronger effect = higher value;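 active = B-score of calcium response area above 5 SD of library B-scores, with initial fluorescence ratio within 5 SD of library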;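 note: B-score of integrated fluorescence ratio over time as area under calcium response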
TRPC4 block: TRPC4 (mouse) channel inhibition; B-score at 10 µM; AID 2247; 0.39% of 300,000 active; Q9QUQ5; HEK293 TRPC4beta/mu-opioid, DAMGO-evoked Fluo4 calcium flux; stronger effect = lower value;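 active = B-score over 3 SD under the library average, no early fluorescence shift, positive overall ratio signal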
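Material: HEK293 cells with stable TRPC4beta plus mu-opioid receptor expression; probe or stimulus: DAMGO in two steps, submaximal then maximal; technique: Fluo4 calcium fluorescence by kinetic imaging, 5 s 1 Hz baseline; measure: integrated fluorescence ratio relative to baseline, converted to per-well B score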
TRPC4 agonist: TRPC4 (mouse) channel activation. Q9QUQ5. HEK293 TRPC4beta/mu-opioid, Fluo4 calcium fluorescence; stronger effect = higher value. B-score at 10 µM. 0.49% of 310,000 active. AID 2237;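 active = B-score above 5 SD of library B-scores, and initial fluorescence ratio not above library mean plus 5 SD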;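 note: positive B-score marks a calcium rise read as TRPC4 activation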
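Incubation: 45 min room-temperature Fluo4 loading, 110 s read / System: HEK293 cells stably co-expressing mouse TRPC4beta and mu-opioid receptor / Signal: Fluo4 fluorescence, kinetic / Control set: buffer (low) and maximal DAMGO (high) / Measure: integrated baseline-normalised fluorescence ratio, converted to per-well B score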
TRPC4 sel inh 2: second selectivity test of TRPC6 inhibitors: effect on mouse TRPC4; shares compounds with TRPC6 inhibitor; AID 2776; inhibition, % at 10 µM; 42% of 920 active; HEK293 TRPC4/MOR, membrane potential dye fluorescence; channel activated by saturating DAMGO dose;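 active = compounds whose fluorescence signal differed from control wells by over 3 SD, either direction, in both duplicate plates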
TRPC4 spec: mouse TRPC4 off-target activity of TRPC6 inhibitors; 61% of 920 active; activity change, negative = inhibition, % at 10 µM; shares compounds with TRPC6 inhibitor; HEK293 TRPC4/mu-opioid, membrane potential fluorescence; AID 2777;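 active = rise or fall in signal beyond 3 SD of buffer-only wells in both replicate plates, either sign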;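 note: integrated kinetic ratio of fluorescence range over baseline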
HEK293 MPD ctr 2-1: second counter-screen for TRPC6 inhibitors: parental HEK293 cells | shares compounds with TRPC6 inhibitor | parental HEK293 membrane potential dye fluorescence; maximal acetylcholine challenge after compound addition | signal change vs control, % at 10 µM | 31% of 920 active | AID 2779;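 active = membrane potential signal moving either way by over 3 SD of the maximum-effect control, in both duplicate plates, meaning non-specific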
HEK293 MPD ctr-1: parental HEK293 nonspecific activity of TRPC6 inhibitors; AID 2780; shares compounds with TRPC6 inhibitor; 60% of 920 active; parental HEK293 membrane potential dye fluorescence; membrane potential signal change, % at 10 µM;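 active = membrane potential signal shifting up or down by more than 3 SD of buffer-only wells, on both duplicate plates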
HEK293 MPD ctr-2: counter-screen for TRPC6 modulators: effect in parental HEK293 cells; shares compounds with TRPC6 inhibitor; membrane potential dye fluorescence; membrane potential signal change, % at 10 µM; 51% of 2,400 active;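 active = membrane potential signal moves up or down beyond 5 SD from buffer-only wells, on both duplicate plates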
HEK293 MPD ctr 2-2: second counter-screen for TRPC6 modulators: effect in parental HEK293 cells | shares compounds with TRPC6 inhibitor | membrane potential dye fluorescence; after compound, maximal acetylcholine stimulation | inhibition, % at 10 µM | 14% of 2,400 active | AID 488926;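 active = membrane potential signal drops by more than 5 SD from the mean control signal, in both duplicate plates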;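 note: plate controls were acetylcholine ECmax control wells for no effect and buffer only wells for full effect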
TRPC4 ctr mod: selectivity of TRPC6 modulators against mouse TRPC4 | percent change from control (negative = decrease, positive = increase), % at 10 µM | HEK293 TRPC4/mu-opioid, membrane potential fluorescence | shares compounds with TRPC6 inhibitor | 69% of 2,400 active;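 active = membrane potential signal moved up or down beyond 5 SD of buffer control wells, in both duplicate plates, actives on both sides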;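 note: plate controls were assay buffer wells for no effect and DAMGO maximal-effect wells for full effect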
TRPC4/MOR inh 2: second selectivity test of TRPC6 modulators against mouse TRPC4 | shares compounds with TRPC6 inhibitor | HEK293 TRPC4/mu-opioid, membrane potential dye fluorescence; stimulated with maximal-effect DAMGO | inhibition, % at 10 µM | 55% of 2,400 active | AID 488928;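 active = drop in membrane potential signal beyond 5 SD of the control wells in both duplicate plates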;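 note: TRPC4 counter screen for TRPC6 hits run under conditions tuned for TRPC6 not TRPC4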
TRPC6 inh conf: confirmation of mouse TRPC6 inhibitors; shares compounds with TRPC6 inhibitor; HEK293-TRPC6, membrane potential dye, ACh-evoked depolarization; inhibition, % at 10 µM; 43% of 3,300 active; AID 488960;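 active = fluorescence ratio falls more than 5 SD below the full-stimulation control mean, in both duplicate runs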;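 note: integrated fluorescence ratio of peak minus minimum over baseline after agonist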
TRPC6 act confirm: confirmation of mouse TRPC6 activators; shares compounds with TRPC6 inhibitor; HEK293-TRPC6 membrane potential dye fluorescence, FDSS; activation, % at 10 µM; 11% of 2,800 active; AID 488961;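 active = ratio signal rise beyond 5 SD above unstimulated control wells' mean, seen in both duplicate runs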;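 note: plate controls were buffer EC0 wells for no effect and acetylcholine ECmax response for full effect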
An asterisk follows results filed as active; i = inactive; / = not tested or not shown; + = active, no number.

SMILES | TRPC6 inhibitor | TRPC6 act | TRPC4 PAM | TRPC4 block | TRPC4 agonist | HEK293 MPD ctr-2 | HEK293 MPD ctr 2-2 | TRPC4 ctr mod | TRPC4/MOR inh 2 | TRPC6 inh conf | TRPC6 act confirm | others
CC(C)c1nc(N2CCOCC2)c(C#N)c2c1CCCC2 | -5.5* | i | i | i | i | i | i | 18%* | i | i | /
CCC(C)N(C(=O)COC(=O)c1ccc(=O)n(Cc2ccccc2)n1)C1CCS(=O)(=O)C1 (configuration not stated) | i | i | i | i | i | / | / | / | / | / | /
COc1ccc2oc(=O)c(C(=O)C[n+]3cccc(C)c3)cc2c1 | -8.4* | i | i | i | i | / | / | / | / | i | i | TRPC4 sel inh 2=i;TRPC4 spec=-12%*;HEK293 MPD ctr 2-1=i;HEK293 MPD ctr-1=-137%*
CN(C)CCCn1c2c(c(SCC(=O)Nc3cccc4ccccc34)nc1=O)CCCC2 | -5.3* | i | i | i | i | i | i | i | 46%* | i | i
CC1CCCCC1NC(=O)CSc1nnc(CC(=O)Nc2ccccc2F)n1C (configuration not stated) | i | i | i | i | i | / | / | / | / | / | /
CCCn1nc([N+](=O)[O-])c(C(C#N)c2nc3ccccc3s2)c(Cl)c1=O (configuration not stated) | -13* | i | i | i | i | -210%* | i | -36%* | 83%* | 66%* | i
CC1(C)CC2CC(C)(CN2/C=C2/CCCCC2=O)C1 (configuration not stated) | i | i | i | i | i | / | / | / | / | / | /
Cc1cc(C)c2cc3c(N)c(C(=O)N4CCOCC4)sc3nc2c1 | i | i | i | i | i | / | / | / | / | / | /
COc1ccccc1C(CNC(=O)C(C)(C)Oc1ccc(Cl)cc1)N1CCCC1 (configuration not stated) | -5.7* | i | i | i | i | 194%* | i | 33%* | 42%* | 52%* | /
CCCn1c2c(c(=N)c3c1CCC3)CCC2 | -8.1* | i | i | i | i | / | / | / | / | i | i | TRPC4 sel inh 2=78%*;TRPC4 spec=-28%*;HEK293 MPD ctr 2-1=12%*;HEK293 MPD ctr-1=-578%*
CCn1cc(Cl)c(C(=O)Nc2nccs2)n1 | i | i | i | i | i | / | / | / | / | / | /
CN(C)c1cc[n+](CC(=O)N2c3ccccc3Sc3ccccc32)cc1 | -5* | i | i | i | i | i | i | -12%* | i | 44%* | i
CC(C)COc1ccc(CSCCNC(=S)Nc2ccccc2)cc1 | i | i | i | i | i | / | / | / | / | / | /
O=C(c1cccn2c(=O)c3ccccc3nc12)N1CCN(Cc2ccc3c(c2)OCO3)CC1 | i | i | i | i | i | / | / | / | / | / | /
Cn1c(=O)n(Cc2ccco2)c(=N)c2c3c(sc21)CCC3 | -7.1* | i | i | i | i | -184%* | i | -32%* | 46%* | 36%* | i
CCN(CC)CCNc1c2c(c(C#N)c3nc4ccccc4n13)CCCC2 | -5.1* | i | i | i | i | i | i | -18%* | 36%* | 42%* | i
COc1ccc(C(=O)N(C)C2CCN(C)CC2)cc1S(=O)(=O)Nc1cc(Cl)ccc1Cl | i | i | i | i | i | / | / | / | / | / | /
COC(=O)c1ccccc1NC(=O)CN1CCC(C)CC1 | -5.1* | i | i | i | i | i | i | 20%* | i | 39%* | /
CCCCc1ccc(/C(C)=N/Nc2cc(N3CCOCC3)nc(C)n2)cc1 | -5.2* | i | i | i | i | i | i | i | i | i | i
COc1ccc(NC(=S)N2CCC(NC(=O)c3ccco3)CC2)cc1 | i | i | i | i | i | / | / | / | / | / | /
CN1CCN(c2nc3c(c(=O)[nH]c(=O)n3C)n2CCCSc2nnnn2-c2ccccc2)CC1 | -6.5* | i | i | i | i | -212%* | i | -28%* | i | i | i
Cc1ccc(CN2C3=NCCN3c3ccccc32)cc1 | i | i | i | -6* | i | / | / | / | / | / | /
CC1CCCN(S(=O)(=O)c2ccc(NC(=O)C3CC(=O)N(c4ccccc4)C3)cc2)C1 (configuration not stated) | i | i | i | i | i | / | / | / | / | / | /
COc1cc(/C=N/n2cnnc2)ccc1OCC(=O)N1CCOCC1 | -7.2* | i | i | i | i | -334%* | i | -54%* | 44%* | 46%* | i
CCN(CC)c1ccc(-c2sc(Nc3ccccc3)n[n+]2-c2ccc(F)cc2)cc1 | i | 19* | i | i | i | + | i | 204%* | i | i | 226%*
O=C(c1nc2ccc(Cl)cn2c1CNCC[C@@H]1C[C@@H]2C=C[C@H]1C2)N1CCCCCCC1 | i | i | i | i | 64* | / | / | / | / | / | /
COc1cc(C)c(Cl)cc1S(=O)(=O)NCc1ccccn1 | i | i | i | i | i | / | / | / | / | / | /
COC(C[C@@H]1O[C@@H]1[C@H](O)[C@@H](C)OCc1ccccc1)OC | i | i | i | i | i | / | / | / | / | / | /
Nc1c(-c2ccccc2)sc2ccc3ccccc3[n+]12 | -5* | i | i | i | i | -99%* | i | -18%* | i | 44%* | i
COc1cc(NC(=O)CSCC(=O)Nc2cccc(C(F)(F)F)c2)c(Cl)cc1Cl | -7.3* | i | i | i | i | / | / | / | / | i | i | TRPC4 sel inh 2=i;TRPC4 spec=i;HEK293 MPD ctr 2-1=i;HEK293 MPD ctr-1=i
